Measurements taken from ChEMBL document CHEMBL1137307, “Further studies on imidazo[4,5-b]pyridine AT1 angiotensin II receptor antagonists. Effects of the transformation of the 4-phenylquinoline backbone into 4-phenylisoquinolinone or 1-phenylindene scaffolds” (J Med Chem, 2006).

Legend:
[1] = biological target: T1, Angiotensin II receptor (AT-1) type-1 (Rattus norvegicus, UniProt P29089+P25095); experiment: Displacement of [125I]Sar1,Ile8-Ang2 from AT1 receptor in rat hepatic membrane; format: cell membranes, Liver
T1 sequence (P29089 whole entry): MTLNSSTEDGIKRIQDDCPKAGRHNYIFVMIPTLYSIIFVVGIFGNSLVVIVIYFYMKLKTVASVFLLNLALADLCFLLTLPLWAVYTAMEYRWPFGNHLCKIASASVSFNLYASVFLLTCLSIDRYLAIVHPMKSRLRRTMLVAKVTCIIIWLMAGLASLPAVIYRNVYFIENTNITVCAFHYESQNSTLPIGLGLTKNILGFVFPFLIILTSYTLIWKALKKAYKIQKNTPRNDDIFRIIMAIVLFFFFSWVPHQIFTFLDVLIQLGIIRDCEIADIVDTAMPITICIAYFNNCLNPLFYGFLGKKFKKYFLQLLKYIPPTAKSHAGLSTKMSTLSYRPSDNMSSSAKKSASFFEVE
T1 sequence (P25095 whole entry): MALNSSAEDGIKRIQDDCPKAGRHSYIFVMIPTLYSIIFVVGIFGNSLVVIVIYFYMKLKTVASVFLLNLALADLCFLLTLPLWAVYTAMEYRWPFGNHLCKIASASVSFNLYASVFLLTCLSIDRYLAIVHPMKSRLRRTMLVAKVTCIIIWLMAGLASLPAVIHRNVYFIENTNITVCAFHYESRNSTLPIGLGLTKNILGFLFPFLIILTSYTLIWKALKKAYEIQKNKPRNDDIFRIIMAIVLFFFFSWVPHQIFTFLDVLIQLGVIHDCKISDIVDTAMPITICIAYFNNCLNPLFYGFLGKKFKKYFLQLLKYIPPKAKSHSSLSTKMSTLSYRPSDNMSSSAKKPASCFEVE
Summary of the method: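 Rat liver membranes from male Wistar rats, prepared by differential centrifugation (750g, then 50 000g), 25 µg protein per well in 50 mM Tris-HCl, 100 mM NaCl, 10 mM MgCl₂, 1 mM EDTA, bacitracin, PMSF, 0.1% BSA, pH 7.4. Nonspecific binding defined with 1 µM Ang II. Filtration read-out. IC50 given as mean ± SEM of three determinations.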

[2] = biological target: T2, Type-1 angiotensin II receptor (Oryctolagus cuniculus, UniProt P34976); experiment: Antagonist activity against AT1 receptor assessed as inhibition of Ang2-induced rabbit aortic strip contraction; format: functional
T2 sequence (P34976 whole entry): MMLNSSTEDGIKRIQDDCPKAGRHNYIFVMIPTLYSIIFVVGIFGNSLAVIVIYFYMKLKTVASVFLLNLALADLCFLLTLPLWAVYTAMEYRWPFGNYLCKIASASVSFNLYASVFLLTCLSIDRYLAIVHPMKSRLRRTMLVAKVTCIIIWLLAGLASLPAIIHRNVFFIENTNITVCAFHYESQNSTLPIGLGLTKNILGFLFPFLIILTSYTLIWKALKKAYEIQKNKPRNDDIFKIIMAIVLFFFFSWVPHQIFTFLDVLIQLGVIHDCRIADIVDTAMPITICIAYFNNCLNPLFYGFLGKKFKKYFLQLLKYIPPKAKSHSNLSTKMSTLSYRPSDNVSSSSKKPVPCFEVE
Summary of the method: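 Rabbit aortic strips equilibrated 1 h, washed every 10 min. An Ang II cumulative curve was run, then 30 min washout. Antagonist or vehicle applied for 60 min before a submaximal (70-80%) Ang II challenge, 5 nM in controls. One antagonist concentration per tissue. Response read as % inhibition of contraction; IC50 derived from the regression line.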

[3] = Apparent permeability from apical to basolateral side of Caco-2 cell; format: ADME, cell-based; conditions: human
Summary of the method: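 Caco-2 cells grown in DMEM with 10% FBS on polycarbonate supports, 15-21 days at 37 °C. Compound dosed apically at 10-100 µM final in HBSS with 1% DMSO, at 37 °C, apical-to-basolateral direction. Monolayer integrity checked by [¹⁴C]mannitol permeability. Transported compound measured by HPLC-MS; Papp calculated by equation.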

[4] = AUC in Sprague-Dawley rat at 3 mg/kg, iv; format: ADME, organism-based; parameters: dose 3 mg/kg, route intravenous; conditions: plasma
Summary of the method: (§1)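 Fasted Sprague-Dawley rats, 250-300 g, dosed orally or by tail-vein injection. Blood sampled at selected times and plasma analysed by HPLC. t1/2 (terminal), AUC, observed Cmax and tmax calculated from plasma concentration-time data.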

[5] = Terminal half life in Sprague-Dawley rat at 3 mg/kg, iv; format: ADME, organism-based; parameters: dose 3 mg/kg, route intravenous; conditions: in vivo, read-out: beta t1/2 (converted); summary of the method: as §1
[6] = Oral bioavailability in Sprague-Dawley rat at 10 mg/kg, po; conditions: in vivo
[7] = AUC in Sprague-Dawley rat at 30 mg/kg, po; format: ADME, organism-based; parameters: dose 30 mg/kg, route oral; conditions: plasma
Summary of the method: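 Fasted Sprague-Dawley rats (250-300 g) given compound orally; blood sampled at selected times after dosing, plasma analysed by HPLC, and area under the plasma concentration-time curve calculated.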

[8] = Terminal half life in Sprague-Dawley rat at 30 mg/kg, po; format: ADME, organism-based; parameters: dose 30 mg/kg, route oral; conditions: in vivo, read-out: beta t1/2 (converted); summary of the method: as §1
[9] = Cmax in Sprague-Dawley rat at 30 mg/kg, po; format: ADME, organism-based; parameters: dose 30 mg/kg, route oral; conditions: in vivo; summary of the method: as §1
[10] = Tmax in Sprague-Dawley rat at 30 mg/kg, po; format: ADME, organism-based; parameters: dose 30 mg/kg, route oral; conditions: in vivo; summary of the method: as §1
[11] = Oral bioavailability in Sprague-Dawley rat at 30 mg/kg, po; format: ADME, organism-based; conditions: in vivo; summary of the method: as §1

SMILES: CCCc1nc2c(C)cc(C)nc2n1Cc1ccc(C2=C(C(=O)NS(C)(=O)=O)C(=O)c3ccccc32)cc1
- IC50 [1]: 54 nM

SMILES: CCc1nc2c(C)cc(C)nc2n1Cc1ccc(-c2c(C(=O)O)n(C)c(=O)c3ccccc23)cc1
- IC50 [1]: 5.2 nM
- IC50 [2]: 4.6 nM
- Papp A→B [3]: 0.03 ×10⁻⁶ cm/s
- AUC [4]: 630 ng·h/mL
- half-life [5]: 13.2 min
- bioavailability [6]: 0%

SMILES: CCCc1nc2c(C)cc(C)nc2n1Cc1ccc(-c2c(C(=O)O)c(C)nc3ccccc23)cc1
- IC50 [1]: 9 nM
- IC50 [2]: 13 nM
- AUC [4]: 500 ng·h/mL
- half-life [5]: 19.8 min

SMILES: CCCCc1nc2c(C)cc(C)nc2n1Cc1ccc(-c2c(-c3nn[nH]n3)n(C)c(=O)c3ccccc23)cc1
- IC50 [1]: > 300 nM

SMILES: CCCc1nc2c(C)cc(C)nc2n1Cc1ccc(-c2c(C(=O)O)c(N)nc3ccccc23)cc1
- IC50 [1]: 4.2 nM
- IC50 [2]: 3.3 nM
- AUC [4]: 520 ng·h/mL
- half-life [5]: 16.8 min

SMILES: CCc1nc2c(C)cc(C)nc2n1Cc1ccc(C2=C(C(=O)O)C(=O)c3ccccc32)cc1
- IC50 [1]: 53 nM

SMILES: CCc1nc2c(C)cc(C)nc2n1Cc1ccc(-c2c(-c3nn[nH]n3)cnc3ccccc23)cc1
- IC50 [1]: 6.9 nM
- IC50 [2]: 8.9 nM
- Papp A→B [3]: 0.1 ×10⁻⁶ cm/s
- AUC [4]: 890 ng·h/mL
- AUC [7]: 4400 ng·h/mL
- half-life [5]: 40.8 min
- half-life [8]: 60 min
- Cmax [9]: 4200 ng/mL
- Tmax [10]: 30 min
- bioavailability [11]: 49%

SMILES: CCCc1nc2c(C)cc(C)nc2n1Cc1ccc(-c2c(C(=O)O)c(Cl)nc3ccccc23)cc1
- IC50 [1]: 7.7 nM
- AUC [4]: 340 ng·h/mL
- half-life [5]: 18 min

SMILES: CCc1nc2c(C)cc(C)nc2n1Cc1ccc(-c2c(-c3nn[nH]n3)n(C)c(=O)c3ccccc23)cc1
- IC50 [1]: > 300 nM

SMILES: CCCc1nc2c(C)cc(C)nc2n1Cc1ccc(C2=C(C(=O)NS(=O)(=O)c3ccccc3)C(=O)c3ccccc32)cc1
- IC50 [1]: 131 nM

SMILES: CCCc1nc2c(C)cc(C)nc2n1Cc1ccc(C2=C(C(=O)O)C(C)(O)c3ccccc32)cc1 (configuration not stated)
- IC50 [1]: 11 nM
- IC50 [2]: 33 nM

SMILES: CCCCc1nc2c(C)cc(C)nc2n1Cc1ccc(-c2c(C(=O)O)n(C)c(=O)c3ccccc23)cc1
- IC50 [1]: 6.2 nM
- Papp A→B [3]: 0.01 ×10⁻⁶ cm/s

SMILES: CCCc1nc2c(C)cc(C)nc2n1Cc1ccc(C2C(C(=O)O)=C(C)c3ccccc32)cc1 (configuration not stated)
- IC50 [1]: 47 nM

SMILES: CCCc1nc2c(C)cc(C)nc2n1Cc1ccc(C2=C(C(=O)O)C(O)(CC)c3ccccc32)cc1 (configuration not stated)
- IC50 [1]: 15 nM

SMILES: CCCc1nc2c(C)cc(C)nc2n1Cc1ccc(C2(CC(=O)O)CC(=O)c3ccccc32)cc1 (configuration not stated)
- IC50 [1]: 139 nM

SMILES: C=C1C(C(=O)O)=C(c2ccc(Cn3c(CCC)nc4c(C)cc(C)nc43)cc2)c2ccccc21
- IC50 [1]: 60 nM

SMILES: CCCc1nc2c(C)cc(C)nc2n1Cc1ccc(-c2c(C(=O)O)n(C)c(=O)c3ccccc23)cc1
- IC50 [1]: 5.7 nM

SMILES: CCCc1nc2c(C)cc(C)nc2n1Cc1ccc(C2=C(C(=O)O)C(C)c3ccccc32)cc1 (configuration not stated)
- IC50 [1]: 99 nM

SMILES: CCCc1nc2c(C)cc(C)nc2n1Cc1ccc(-c2c(-c3nn[nH]n3)n(C)c(=O)c3ccccc23)cc1
- IC50 [1]: > 300 nM

SMILES: CCCc1nc2c(C)cc(C)nc2n1Cc1ccc(C2(C(C(=O)O)C(=O)O)CC(=O)c3ccccc32)cc1 (configuration not stated)
- IC50 [1]: 55 nM

SMILES: CCCCc1nc(Cl)c(CO)n1Cc1ccc(-c2ccccc2-c2nn[nH]n2)cc1 [LOSARTAN]
- Papp A→B [3]: 1.15 ×10⁻⁶ cm/s
- AUC [4]: 12400 ng·h/mL
- AUC [7]: 74800 ng·h/mL
- half-life [5]: 282 min
- half-life [8]: 180 min
- Cmax [9]: 27500 ng/mL
- Tmax [10]: 30 min
- bioavailability [11]: 60%
